Ecoli WT expand – blocks growth of wild type E. coli BW25113; OD600 absorbance; growth inhibition, % at 100 µM; actives 0.15% (n = 98,000);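 active = growth inhibition above about 50% at one test dose, limit read from the data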;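 note: growth measured after 20 h incubation at 37 °C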
PostGolgi ctrl – growth of the yeast control strain, post-Golgi counter-screen | efflux-deficient yeast background strain, growth absorbance A615, 16 h | inhibition, % at 10 µM | actives 5% (n = 98,000) | AID 738
PostGolgi yeast – growth inhibition of a yeast mutant, post-Golgi transport screen. actives 0.9% (n = 98,000). post-Golgi transport phenotypic cell assay. AID 739. inhibition, % at 10 µM;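 note: yeast cells grown in 1536-well plates; yeast grown about 18 h at 30C before absorbance read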
Ecoli tolC – E. coli tolC mutant growth inhibition. E. coli BW25113 tolC mutant growth, OD615. growth inhibition, % at 10 µM (by protocol). actives 2.2% (n = 65,000). AID 573;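 active = growth inhibition at or above a cutoff equal to the mean over every tested compound plus 3 SD, cut at about 60% in these data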;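 note: growth measured after 20 h incubation at 37 °C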
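Test system: E. coli BW25113 ΔtolC::kan bacteria | Medium: Kanamycin-containing LB broth (50 µg/mL) | Dosing: One dose of 10 µM final | Times: 20 h incubation with compound, 37 °C | Detection: Optical density read at 615 nm | Read-out basis: Percent growth inhibition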
PLAP act – human PLAP activation; purified PLAP enzyme, luminescent substrate read-out; stronger effect = higher value; activation fold at 20 µM; actives 1.2% (n = 96,000); in the data active = activation fold above about 2
Target sequence (P05187 whole entry, looked up): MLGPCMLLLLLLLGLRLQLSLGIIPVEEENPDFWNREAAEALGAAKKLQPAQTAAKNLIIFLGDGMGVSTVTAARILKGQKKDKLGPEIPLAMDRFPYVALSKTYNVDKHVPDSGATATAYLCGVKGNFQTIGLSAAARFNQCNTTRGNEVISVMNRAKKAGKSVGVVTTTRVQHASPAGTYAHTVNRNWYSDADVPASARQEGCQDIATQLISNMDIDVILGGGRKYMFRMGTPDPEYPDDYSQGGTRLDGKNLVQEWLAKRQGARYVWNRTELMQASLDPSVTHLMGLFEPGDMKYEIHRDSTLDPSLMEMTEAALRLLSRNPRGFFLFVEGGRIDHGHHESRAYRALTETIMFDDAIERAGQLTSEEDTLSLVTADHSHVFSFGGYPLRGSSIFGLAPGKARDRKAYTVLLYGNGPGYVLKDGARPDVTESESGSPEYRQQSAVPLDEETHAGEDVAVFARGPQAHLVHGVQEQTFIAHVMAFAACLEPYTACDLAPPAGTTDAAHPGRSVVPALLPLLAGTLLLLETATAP
* = called active by the depositor; x = not tested or not shown. This is a sample that favours compounds with a hit; in the whole collection about 7.2% have one here. Cut-off read from the data, not from the text of the source, unless noted: active = inhibition above about 30%; inactive = the rest.

SMILES | Ecoli WT expand | PostGolgi ctrl | PostGolgi yeast | Ecoli tolC | PLAP act
S=c1[nH]nc(-c2ccco2)n1C1CCCCC1 | x | x | x | 8.7 | x
O=C(c1ccc(S(=O)(=O)N2CCCC2)cc1)N1CCCc2ccccc21 | 14.0 | -5.7 | -5.0 | 16.1 | 1.6
CC(c1ccc(Cl)cc1)n1c(-c2ccc3ccccc3n2)n[nH]c1=S (centres undefined) | 2.0 | 54.6* | 3.1 | x | 1
Cc1cc(C)n2[nH]c(=O)c(N=Nc3ccccc3)c2n1 | -2.0 | 3.0 | 0.3 | x | 0.8
Cn1c(SCC(=O)NC(=O)NCc2ccco2)nnc1C(F)(F)F | 3.0 | -12.1 | -7.8 | x | 1
O=C(CSc1ncn[nH]1)Nc1c(F)cc(F)cc1Br | 3.0 | -0.3 | -1.1 | x | 2.1*
CCCCSC1=C(C#N)C(c2ccccc2C)CC(=O)N1 (centres undefined) | -1.0 | 33.4* | 11.4 | -9.3 | 0.8
Cc1cccn2c(=O)c3cc(C(=O)NCc4ccco4)c(=N)n(C(C)C)c3nc12 | 10.0 | 7.7 | -5.4 | 0.2 | 1.6
COC(=O)c1[nH]c2cccc(Cl)c2c1NC(=O)CN(C)C1CCCCC1 | 11.0 | 3.2 | 4.6 | 14.9 | 1.5
CC1CCN(CCOc2cc(Cl)ccc2Cl)CC1 | 9.0 | 22.9 | 48.7* | x | 1
CC(=O)c1ccc(OCC(O)Cn2nnc3ccccc32)cc1 (centres undefined) | 8.0 | 15.0 | 5.4 | 8.3 | 1.3
CC1=NN(C(N)=S)C(=O)C1N=Nc1ccccc1C (centres undefined) | -15.0 | 30.4* | 8.5 | x | x
CC(Sc1nnc2c(n1)C1(C)CCC2C1(C)C)C(=O)Nc1ccccc1 (centres undefined) | -11.0 | 12.6 | -1.5 | x | 1.2
CCOC(=O)c1ccc2c(c1)nc(SCc1cn3ccsc3n1)n2CC | -12.0 | -0.4 | -3.5 | 36.5 | 1.3
O=S(=O)(Nc1nc2ccccc2nc1N1CCN(c2ccccn2)CC1)c1ccc(Cl)cc1 | -4.0 | 57.4* | -3.3 | 82.7* | 1.5
Cc1cc(C)cc(C(=O)O/N=C(\N)c2ccc(Br)cc2)c1 | 6.0 | 30.0* | 8.5 | x | 1.1
COC(=O)Cc1cc(=O)[nH]c(/N=C(\N)Nc2ccc(C)cc2)n1 | -9.0 | -2.7 | -0.5 | x | 2.1*
Brc1cc(Br)c2ncnc(N3CCCCC3)c2c1 | 11.0 | 17.3 | 19.9 | 100.0* | 1.6
CCSc1nnc(NC(=O)COc2ccc3ccccc3c2)s1 | -11.0 | 7.5 | -1.1 | x | 1
Cn1cc(-c2nnc(-c3ccccc3)o2)c2ccccc21 | -9.0 | 1.5 | 0.0 | x | 1.1
O=C(OCc1cc2ccccc2[nH]c1=O)C1CCCO1 (centres undefined) | 0.0 | 7.8 | 0.0 | 4.4 | 1
Cc1cc(C(=O)NCc2ccccc2Br)no1 | 7.0 | 10.2 | 5.9 | 4.5 | 1.1
CCCCNC(=O)c1onc(CSc2cccc(OCC)c2)c1C(=O)O | -5.0 | -7.9 | 4.2 | x | 1.3
CCSc1nc(N2CCOCC2)c2c(c1C#N)CCCC2 | 5.0 | 40.5* | 8.1 | 20.6 | 0.9
COc1ccccc1-c1c(C(F)(F)F)oc2cc(OC(=O)c3cccc([N+](=O)[O-])c3C)ccc2c1=O | -7.0 | 17.4 | 5.0 | x | 1.1
SMILES | Ecoli WT expand | PostGolgi ctrl | PostGolgi yeast | Ecoli tolC | PLAP act
Cc1ccc(S(=O)(=O)/C(C#N)=C/c2c[nH]c3ccccc23)cc1 | -4.0 | 67.8* | 0.0 | x | 1
CCOC(=O)C1=C(N)OC2=C(C(=O)CCC2)C1c1ccc(C)s1 (centres undefined) | 2.0 | 0.9 | -4.2 | 8.8 | 1.2
NC(N)=N/N=C/c1ccc(OCc2ccc(Cl)cc2)cc1 | 100.0* | 63.1* | -8.8 | x | 1.3
CCCSc1nc2c(cnn2-c2ccc(C)cc2)c(=O)[nH]1 | -12.0 | -1.6 | 1.8 | -6.5 | 1.2
COc1ccc(OCCSc2nnc3sc4ccccc4n23)cc1 | 4.0 | 1.2 | 38.1* | 27.8 | 1.2
CCCn1c(-c2cccnc2Cl)nc2cc(Cl)c(Cl)cc21 | 1.0 | 43.3* | -13.6 | x | 1.2
N#CC1=C(N)N(c2ccccc2Sc2ccccc2)C(=O)C1 | 3.0 | 34.8* | -7.1 | 3.9 | 1.3
CCCc1cc(Nc2cccc(OC)c2)n2ncnc2n1 | -7.0 | 10.1 | 18.5 | 3.8 | 2.3*
CCc1nc(SCC(=O)c2ccc(Cl)s2)c2oc3ccccc3c2n1 | -2.0 | 22.4 | -2.5 | x | 0.8
CCOCCCNC(=O)c1ccc(CS(=O)(=O)Cc2ccc(C)cc2)o1 | -3.0 | 9.6 | 4.7 | -12.1 | 1.2
Cc1cccc(-n2ncc3c(NCc4ccc5c(c4)OCO5)ncnc32)c1 | 0.0 | 18.1 | -2.8 | 75.8* | 1
N#CCSc1nnc(COc2cccc3ccccc23)n1-c1cccc(Cl)c1 | -10.0 | 53.6* | -9.8 | 8.5 | 1
Cc1nc2ccccc2n1S(=O)(=O)c1ccc(S(=O)(=O)N2CCCCCC2)cc1 | 3.0 | -0.8 | -3.7 | -23.0 | 1.5
Cc1ccc(-n2ncc3c(=O)n(CC(=O)OCc4ccccc4)cnc32)cc1 | -3.0 | 35.6* | -1.9 | 4.9 | 0.9
Cc1ccc(S(=O)(=O)NC(C)(C)CSc2nncn2N)cc1 | -8.0 | 15.6 | 3.8 | -7.7 | 1
COc1ccc(CCNC(=O)COc2ccc(S(=O)(=O)NC3CCCCC3)cc2Cl)cc1 | -6.0 | 11.2 | 0.3 | x | 1.5
CC(C)c1nc(N2CCOCC2)c(C#N)c2c1CCCC2 | -2.0 | 10.5 | -4.8 | 64.9* | 0.9
CCOc1cc(-c2c(C#N)c(N)nc3c2CCCC3C)ccc1O (centres undefined) | 2.0 | 37.9* | 11.2 | 86.5* | 0.9
COc1ccc(CSc2nnc(Cc3sc(-c4ccccc4)nc3-c3ccccc3)o2)cc1 | -26.0 | 11.9 | -0.6 | x | 0.9
Cc1ccccc1Cn1nc(C)c(NC(=O)c2noc3c2CC(C(C)(C)C)CC3)c1C (centres undefined) | 1.0 | 17.2 | 3.6 | 74.1* | 1.3
c1cc2ccc3ccc(-n4cnnn4)c4ccc(c1)c2c34 | 0.0 | 30.5* | -7.4 | x | 1.2
CC(=O)Nc1nc(-c2cccs2)cs1 | 9.0 | 0.7 | 6.2 | 1.3 | 1.2
O=C(c1n[nH]c(=O)c2ccccc12)N1CCN(c2ccccc2Cl)CC1 | -5.0 | 49.9* | -1.9 | 6.9 | 1
COc1ccccc1N1CCN(C(=O)COc2ccc(Cl)cc2Br)CC1 | -11.0 | 68.4* | 5.0 | 35.8 | 1.7
N#C/C(=C\c1ccc(Cl)cc1)c1nc2ncccc2[nH]1 | -7.0 | 47.7* | 26.7 | x | 1.2
Cn1c(SCc2ccccc2)nnc1-c1ccc2c(c1)OCO2 | 6.0 | 20.0 | 5.1 | 1.0 | 1

Screening data as filed in PubChem BioAssay.
